CCR6 antag = CCR6 receptor antagonists, primary screen, cell-based, CHO-K1, luminescence, beta-arrestin, uHTS; 340,000 tested, 0.49% active; inhibition, % at 20 µM; CHO-K1 CCR6 PathHunter beta-arrestin, CCL20-stimulated; C-C chemokine receptor type 6 (Homo sapiens), P51684;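 active = compounds whose inhibition of the agonist-driven luminescence signal at 20 µM reaches about 50%, limit read from the data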;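 also: cells stimulated with CCL20 at 14 nM final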
Target sequence (P51684 whole entry, looked up): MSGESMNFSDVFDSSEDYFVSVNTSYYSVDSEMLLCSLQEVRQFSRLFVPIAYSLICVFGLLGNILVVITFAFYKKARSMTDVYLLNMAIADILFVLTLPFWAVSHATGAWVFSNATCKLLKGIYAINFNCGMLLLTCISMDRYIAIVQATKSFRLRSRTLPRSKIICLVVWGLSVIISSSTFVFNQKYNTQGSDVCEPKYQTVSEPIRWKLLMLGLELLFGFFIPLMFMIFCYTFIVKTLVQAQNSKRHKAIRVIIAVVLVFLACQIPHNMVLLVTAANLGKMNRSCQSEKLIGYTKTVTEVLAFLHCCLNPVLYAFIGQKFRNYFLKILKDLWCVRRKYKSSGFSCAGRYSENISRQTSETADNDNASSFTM
EBI2 antag = EBI2 receptor antagonists, beta-arrestin recruitment, primary screen, cell-based, luminescence, 7a,25-OHC stimulation, uHTS. G-protein coupled receptor 183 (Homo sapiens), P32249. 7a,25-OHC stimulated. inhibition, % at 5 µM. 360,000 tested, 0.81% active. AID 651636, 2012; in the data active = inhibition above about 38%;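 also: enzyme fragment complementation signal reports receptor beta-arrestin coupling in cells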
APJ agonist = agonists of human apelin receptor APJ, primary screen, CHO-K1 cells, PathHunter beta-arrestin, luminescence. 0% DMSO wells, 100% apelin. activation, % at 20 µM. 330,000 tested, 0.11% active. AID 2520, 2010;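 active = activation more than six SD over the plate average, tested at 20 µM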
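Incubation: overnight seeding, 90 min compound at 25 °C, 1 h detection; test system: PathHunter CHO-K1 APJ (AGTRL-1) beta-arrestin reporter cells; amount: 1000 cells/well; doses: one dose, 20 µM compound, 1% DMSO; measured by: beta-gal luminescence; measure: agonist-driven arrestin binding to APJ; benchmarks: negative DMSO alone, positive Apelin-13 at 10 nM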
APJ antag = antagonists of human apelin receptor APJ, primary screen, CHO-K1 cells, beta-arrestin complementation, luminescence; P35414; inhibition, % at 20 µM; 330,000 tested, 0.32% active; AID 2521, 2010;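 active = inhibition above about 40% at 20 µM, limit read from the data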;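 also: cells challenged with 10 nM apelin-13 agonist together with compound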
CXCR6 inh = CXCR6 receptor inhibitors, primary screen, cell-based, beta-arrestin, luminescence, CHO-K1 PathHunter, 1536-well; AID 602244, 2012; inhibition, % at 20 µM; C-X-C chemokine receptor type 6 (Homo sapiens), O00574; 360,000 tested, 0.36% active; in the data active = inhibition above about 34%, passing the limit was not always enough;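 also: antagonist mode with CXCL16 agonist at 10 nM final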
Target sequence (O00574 whole entry, looked up): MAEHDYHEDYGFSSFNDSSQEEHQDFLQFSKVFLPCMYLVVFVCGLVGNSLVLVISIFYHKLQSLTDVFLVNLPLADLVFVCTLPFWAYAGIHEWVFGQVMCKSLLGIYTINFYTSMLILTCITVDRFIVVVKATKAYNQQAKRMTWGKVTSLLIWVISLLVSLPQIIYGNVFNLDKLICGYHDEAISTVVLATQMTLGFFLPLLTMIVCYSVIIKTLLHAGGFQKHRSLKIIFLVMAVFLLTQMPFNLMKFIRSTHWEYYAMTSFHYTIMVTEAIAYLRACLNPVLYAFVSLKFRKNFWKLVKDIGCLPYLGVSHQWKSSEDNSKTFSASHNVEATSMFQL
Large screens that a line does not name were inactive. Sampled rows, rich in hits. Any-hit rate of the full collection: about 1.5%.

CC(C)(C)OC(=O)N1CCC(C(=O)Nc2cccc(C(=O)N3CCOCC3)c2)CC1	none
CC(OC(=O)c1ccc(S(C)(=O)=O)c([N+](=O)[O-])c1)C(=O)NC1C2CC3CC(C2)CC1C3 (stereo not given)	EBI2 antag 65.3 (no result: CCR6 antag, APJ agonist, APJ antag)
Cc1cccc(NC2=C/C(=N/S(=O)(=O)c3cccs3)c3ccccc3C2=O)c1	CCR6 antag 53 (no result: APJ agonist, APJ antag)
COc1ccc(-c2ccc(NC(=O)c3ccco3)cc2)nn1	none (no result: CCR6 antag)
CCOc1ccc(NC(=O)C2CCN(S(=O)(=O)c3c(C)noc3C)CC2)cc1	none
COC(=O)c1cc(=O)n(CCc2ccccc2)c(=Nc2ccc(F)cc2)s1	none
CC(C)(C)c1ccc(/C=C/C(=O)N2CCCCC2)cc1	none (no result: APJ agonist, APJ antag)
C[C@@H](NC(=O)c1ncn(Cc2ccccc2)c1C(=O)N[C@H](C)c1ccccc1)c1ccccc1	EBI2 antag 47.6
Cc1ccc(-n2nnnc2CCl)cc1	none (no result: APJ agonist, APJ antag)
CN(C)c1nc(=NCc2ccco2)ss1	CCR6 antag 104, CXCR6 inh 100 (no result: APJ agonist, APJ antag)
O=C(c1ccccc1)N1CCC(c2nc(-c3ccc(S(=O)(=O)N4CCOCC4)cc3)no2)CC1	none
CC(NC(=O)/C(C#N)=C/c1ccc([N+](=O)[O-])o1)c1ccccc1 (stereo not given)	CXCR6 inh 50 (no result: CCR6 antag)
C=CCn1nc([N+](=O)[O-])nc1Sc1cccc2cccnc12	CCR6 antag 63.8, CXCR6 inh 46.9
Cc1ccc(C2C3CN(C(C)C)CC=C3C(C#N)=C(N)C2(C#N)C#N)cc1 (stereo not given)	CCR6 antag 60, CXCR6 inh 53
Cc1ccc2c(c1)C(=O)C(=O)N2CC(=O)OC(C)C	none
COc1cc(/C=C2\SC(=S)N(Nc3ccccc3)C2=O)cc(OC)c1OC	CCR6 antag 51
Cc1c(C(=O)NCCC#N)sc(=O)n1Cc1ccc(C(=O)N(C)C)cc1	none (no result: CCR6 antag, APJ agonist, APJ antag)
O=C(C(c1ccccc1)N1CCOCC1)N1CCOCC1 (stereo not given)	none
COc1cc(/C=C2/C(=O)NN(c3cccc(Cl)c3)C2=O)cc(OC)c1O	CCR6 antag 52
CCOC(=O)C1=CCN(S(=O)(=O)c2ccc(F)cc2)C1c1ccc(Cl)c(Cl)c1 (stereo not given)	none (no result: CCR6 antag, APJ agonist, APJ antag, CXCR6 inh)
CC1=C/C(=C(\c2cc(C)c(O)c(Br)c2)c2ccccc2S(=O)(=O)O)C=C(Br)C1=O	CCR6 antag 59
CCN(CC)c1ccc(C(=C2C=CC(=[N+](CC)CC)C=C2)c2ccccc2)cc1	CCR6 antag 116.7, CXCR6 inh 102.8 (no result: APJ agonist, APJ antag)
N#C/C(=C\c1ccc(-c2ccc([N+](=O)[O-])cc2)o1)C(=O)Nc1nc(-c2cccs2)cs1	CCR6 antag 58
CN1CCC(N(C)C(=O)/C(C#N)=C/c2ccccc2)CC1	none (no result: APJ agonist, APJ antag)
CCN(CC)S(=O)(=O)c1ccc2oc(C(=O)NCc3ccc(F)cc3)c(C)c2c1	EBI2 antag 49.6
COc1ccc(NC(=O)COC(=O)c2cc([N+](=O)[O-])ccc2N2CCOCC2)cc1	CCR6 antag 113.4
Cc1ccc(C2=CC(=O)C[C@H](c3ccc(Cl)cc3)C2)cc1	EBI2 antag 74
CC(C)(C)N(Cc1ccccc1)C(=O)CSc1nnc(CNc2ccc(F)cc2)o1	EBI2 antag 47
OC[C@@H]1CN(Cc2cccc(C(F)(F)F)c2)C[C@H](n2cnc3c(NCc4ccc(F)cc4)ncnc32)O1	none (no result: CCR6 antag, APJ agonist, APJ antag)
C/C(N=Nc1nc2ccccc2s1)=N\Nc1ccccc1O	CCR6 antag 65.3, CXCR6 inh 49.6
Cc1ccc(C(=O)NCc2ccc3c(c2)OCO3)c(Cl)c1	none (no result: CCR6 antag, APJ agonist, APJ antag)
NS(=O)(=O)c1ccc(NC(=O)COC(=O)c2ccc([N+](=O)[O-])s2)cc1	APJ agonist 17.5
C/C(=N\Nc1nc2ccccc2nc1C)c1ccccc1O	none
CS(=O)(=O)c1nc(-c2ccc(Br)cc2)cc(-c2ccccc2)c1C#N	EBI2 antag 81.1
CC(=O)n1cc(Nc2ccc([N+](=O)[O-])cc2)c2ccccc21	APJ antag 42.4
Cc1ccc(NC(=O)Nc2nnc(Cc3ccc([N+](=O)[O-])cc3)s2)cc1	CCR6 antag 62.1
COC(=O)c1sc(NC(=O)COc2cccnc2[N+](=O)[O-])c(C(=O)OC)c1C	none
COc1ccccc1/C=C/C=N/NC(=O)c1ccc2nc[nH]c2c1	none (no result: CCR6 antag, EBI2 antag, CXCR6 inh)
Cc1cccc(N2CCN(C(=O)c3ccc(Cl)c(S(=O)(=O)N4CCc5ccccc5C4)c3)CC2)c1C	none
CC(=O)c1cccc(NC(=S)NC(=O)c2cncc(Br)c2)c1	CCR6 antag 56.0
COc1ccc(C(N)c2csc(Nc3ccc(C(F)(F)F)cn3)n2)cc1 (stereo not given)	none (no result: CCR6 antag, APJ agonist, APJ antag)
O=C(Cn1cccc1C(=O)c1ccccc1)NCCc1ccccc1	none
Cc1ccc(OCC(=O)N2CCCCCCC2)cc1	none
CC1(C)Cc2c(c(N3CCOCC3)nc3sc4c(NCc5ccccc5)nnnc4c23)CS1	EBI2 antag 76
O=[N+]([O-])c1ccc(C=NNc2ccccc2)cc1	CCR6 antag 50 (no result: APJ agonist, APJ antag)
COc1ccc(CCNC(=O)c2ccc([N+](=O)[O-])cc2)cc1	none
O=C(/C=C/c1ccncc1)c1ccc(NC(=O)c2ccccc2F)cc1	CCR6 antag 68.6 (no result: APJ agonist, APJ antag)
CC(C)c1c(O)ccc2c1CC[C@H]1C(C)(C)CCC[C@]21C	EBI2 antag 53 (no result: APJ agonist, APJ antag)
O=[N+]([O-])c1cccc(N(CC(O)CN2CCCC2)S(=O)(=O)c2ccccc2)c1 (stereo not given)	none
COc1ccccc1COCC(O)CN(Cc1ccco1)Cc1ccccc1O (stereo not given)	CCR6 antag 87.7
COc1ccc(N2CCN(C(=O)c3ccc(Br)cc3)CC2)c([N+](=O)[O-])c1	EBI2 antag 72
N#Cc1cc(-c2ccccc2)cn(Cc2c(Cl)cccc2Cl)c1=O	none
O=C(Nc1ccccc1)N1CCCC(c2nc(-c3ccc(F)cc3)no2)C1 (stereo not given)	none
COc1ccc(-n2c(O)c(/C=N/Nc3nc(C)cc(C)n3)c3ccccc3c2=O)cc1OC	CCR6 antag 73, CXCR6 inh 37
O=C(/C=C\c1ccccc1OC(=O)c1ccccc1F)c1cc2ccccc2o1	EBI2 antag 45
COc1cc(C(=O)NCc2nnc(SCC(=O)N3CCCCCC3)o2)cc(OC)c1OC	none
Cc1ccccc1CS(=O)(=O)c1nnc([C@H](CC(C)C)NC(=O)OC(C)(C)C)o1	CCR6 antag 53
Cc1nn(-c2ccccc2)c(Cl)c1CN(C(=O)CCl)c1cccc2ccccc12	EBI2 antag 60
Cc1cc2c(cc1C)NC(c1c(C)n(C)n(-c3ccccc3)c1=O)C1=C(CC(C)(C)CC1=O)N2 (stereo not given)	CCR6 antag 77

Screening data: PubChem, Sanford-Burnham Center for Chemical Genomics
